ChEMBL document CHEMBL4354813, “Design, Synthesis, and Pharmacological Evaluation of Potent Positive Allosteric Modulators of the Glucagon-like Peptide-1 Receptor (GLP-1R)” (J Med Chem, 2020)
Calls of active or inactive are those of the source. No cut-off for these calls is given here.

Tests used:
[1] = AUClast in Wistar rat at 10 mg/kg, po administered as single dose measured up to 24 hrs ESI-LC/MS-MS analysis; assay type: ADME, organism-based; design: dose 10 mg/kg, time < 24 hr, route oral; conditions: in vivo
Procedure, shortened: (§1)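 Single dose of compound: 3 mg/kg i.v. in solution (75% water : 25% of 75% Glycoferol/25% Cremophor) or 10 mg/kg p.o. as wet-milled suspension (0.6% methylcellulose, 0.5% Tween 80 in water); male Wistar rats n=3 per route, female C57Bl6 mice n=24 per route. Plasma sampled 0.25–24 h (p.o.), 0.083–24 h (i.v.); heparinized plasma, acetonitrile precipitation, ESI-LC/MS-MS (LOQ 1 ng/mL rat, 5 ng/mL mouse); noncompartmental analysis, linear trapezoidal.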

Mus musculus [2] = assay: Suppression of blood glucose concentration in 0.3 to 4.5 mg/kg, ip GLP1(9-36)NH2-treated normoglycemic C57Bl/6J mouse at 30 mg/kg, po dosed 1 hrs before test by oral glucose-tolerance test; assay type: functional, organism-based
Procedure, shortened: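 Male C57Bl/6J mice aged 10–11 weeks, n=6, fasted overnight. Rifampicin 60 mg/kg p.o. 2.5 h before the oGTT, compound p.o. 1 h before, GLP1(9-36)NH2 i.p. (0.3, 1, 3, 4.5 mg/kg) 15 min before. Glucose 2 g/kg orally. Tail-vein blood glucose by glucometer at 0, 15, 30, 60 and 90 min.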

[3] = Clearance in mouse hepatocytes assessed per million cells by LC-MS/MS analysis; assay type: ADME, cell-based, Hepatocyte
Procedure, shortened: (§2)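 Intrinsic clearance in primary human hepatocytes ([…] as printed) or mouse hepatocytes, compound 0.5–5 µM; quinidine or ketoconazole added to define CYP2D6/CYP3A4 contribution; LC-MS/MS analysis.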

[4] = Oral bioavailability in Wistar rat at 10 mg/kg administered as single dose measured up to 24 hrs ESI-LC/MS-MS analysis; assay type: ADME, organism-based; conditions: in vivo; procedure, shortened: as §1
[5] = Drug recovery in iv dosed rat bile assessed as metabolically unchanged compound level in rat fistula study; assay type: ADME, organism-based; conditions: read-out: Drug recovery
[6] = Clearance in human hepatocytes assessed per million cells by LC-MS/MS analysis; assay type: ADME, cell-based, Hepatocyte; procedure, shortened: as §2
Mus musculus [7] = assay: Suppression of blood glucose concentration in ob/ob C57Bl/6J mouse model of T2DM at 30 mg/kg, po dosed 1 hrs before test and treated with 60 mg/kg, po OATP/MRP2 inhibitor rifampicin 2.5 hrs prior to oral glucose-tolerance test; assay type: functional, organism-based
Procedure, shortened: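 Male ob/ob mice aged 10–11 weeks, n=7, randomised on blood glucose and fasted overnight. Rifampicin 60 mg/kg p.o. 2.5 h before the oGTT, compound 30 mg/kg p.o. 1 h before, GLP1(9-36)NH2 i.p. 15 min before, each given as indicated. Glucose 2 g/kg orally. Tail-vein glucose by glucometer at 0, 15, 30, 60 and 90 min.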

[8] = Cmax in Wistar rat at 10 mg/kg, po administered as single dose treated 2 hrs after dosing with 40 mg/kg, po OATP/MRP2 inhibitor rifampicin and measured up to 24 hrs ESI-LC/MS-MS analysis; assay type: ADME, organism-based; design: dose 10 mg/kg, route oral; conditions: in vivo
Procedure, shortened: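 Male Wistar rats (n=3 per route) pretreated orally with rifampicin 40 mg/kg (0.6% methylcellulose, 0.5% Tween 80 in water) 2 h before compound, given 3 mg/kg i.v. in Glycoferol/Cremophor-water solution or 10 mg/kg p.o. wet-milled suspension. Plasma sampled up to 24 h; ESI-LC/MS-MS after acetonitrile precipitation (LOQ 1 ng/mL); noncompartmental analysis.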

[9] = Lipophilicity, logD of the compound at pH 7.4 at 25 degC; assay type: physicochemical; conditions: buffer
[10] = Volume of distribution at steady state in Wistar rat at 3 mg/kg, iv administered as single dose treated 2 hrs after dosing with 40 mg/kg, po OATP/MRP2 inhibitor rifampicin and measured up to 24 hrs ESI-LC/MS-MS analysis; assay type: ADME, organism-based; conditions: in vivo, read-out: Vdss
Pancreatic islet = assay: Inhibition of glucose-stimulated insulin secretion in dispersed GLP-1(-/-) mouse pancreatic islets at 10 uM incubated for 2 hrs by ELISA; assay type: functional, cell-based
Rattus norvegicus = species on record: Rattus norvegicus; assay: Inhibition of GLP1(9-36)NH2-mediated glucose-stimulated insulin secretion in dispersed rat pancreatic islets at 10 uM incubated for 2 hrs by ELISA; assay type: functional
Procedure, shortened: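 Dispersed islets from male Sprague Dawley rats (collagenase digestion, Histopaque purification, Accutase dispersal, cultured up to 4 days). Pre-incubated 1 h in Krebs-Ringer with 5.6 mM glucose, then 2 h at 37 °C with 15 mM glucose, ±10 nM GLP1(9-36)NH2, ±compound 10 µM, DMSO vehicle; insulin by HTRF ELISA as % of total, n-fold vs control; N≥9.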

| SMILES | AUClast [1] [µg·h/mL] | Activity (Mus musculus [2]) | CLH [3] [mL/h/10^6 cells] | bioavailability [4] [%] | dose excreted [5] [%] | CLH [6] [mL/h/10^6 cells] | Activity (Mus musculus [7]) | Cmax [8] [µg/mL] | logD [9] | Vd [10] [L/kg] | inhibition (Pancreatic islet) | inhibition (Rattus norvegicus) |
| --- | --- | --- | --- | --- | --- | --- | --- | --- | --- | --- | --- | --- |
| CC(C)(C)OC(=O)n1c2c(c3ccccc31)C[C@H]1C(=O)N3C[C@@H](CC(=O)O)C[C@H]3[C@@H]2N1C(=O)CC1CCC(F)(F)CC1 | 0.11 | Dose-dependent effect | 0.145 | 9 | 74 | 0.184 | inactive | 1.13 | 1.7 | 0.815 | – | – |
| CC(O)CCN1C[C@H]2c3c(c4ccccc4n3C(=O)OC(C)(C)C)C[C@@H](C1=O)N2C(=O)CC1CCC(F)(F)CC1 (some centres not stated) | – | – | – | – | – | – | – | – | – | – | Active | Active |
